Assay: Toxicity liver stage against HepG2, at 10uM
Format: cell-based
Design: test concentration 10 uM, cell line HepG2-A16-CD81EGFP
Conditions: human, HepG2-A16-CD81EGFP cells; read-out: INHIBITION
Summary of the method: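 Uninfected HepG2-A16-CD81EGFP cells, 3 × 10^3 per well, 1536-well, plated on prespotted compound at 10 μM final, parasite-free screening media added to match infected plates; puromycin 10 μM positive, DMSO 0.5% negative; run in parallel with 48 h PbLuc assay at 37 °C, 5% CO2; viability by CellTiter-Glo luminescence, normalized to controls.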

| SMILES | cytotoxicity at 10 µM |
| --- | --- |
| CC(C)(NCc1cccc(C(N)=O)c1)c1ccc2c(c1)OCO2 | 3.15% |
| O=S(=O)(C1CC1)N1CCOCC2(CCN(c3ccccn3)C2)C1 (stereo not given) | 12.9% |
| O=C(CCC1CCCC1)N1CCC(c2ncc3c(n2)CCNC3)CC1 | -3.91% |
| COc1ccc(C(=O)Nc2cnn(CCN3CCOCC3)c2)c(O)c1 | -3.92% |
| COc1ccccc1OCCNC(=O)NCc1nc(C)no1 | 6.67% |
| O=C1CN(c2ccc(CNC(=O)c3cccnc3O)cc2F)CCN1 | 5.04% |
| O=C(Nc1ccc(F)cc1)N1C[C@@H]2C[C@H](C(=O)N3CCCC3)[C@H](C1)O2 | 7.06% |
| O=C(Cc1ccc(O)c(F)c1)N1CCN(CC2CC2)[C@@H]2CS(=O)(=O)C[C@@H]21 | -2.06% |
| COCCN(C)C[C@@H]1CN(C(=O)c2ccc(SC)cc2)C[C@@H]1CO | 4.44% |
| Cc1nnc([C@@H]2CCO[C@@H]3CCN(C(=O)Cc4ccsc4)C[C@@H]32)o1 | 9.43% |
| Cc1ccc(C(=O)N2CCC3(CCC(=O)N(CC(N)=O)C3)CC2)cc1 | -0.527% |
| CS(=O)(=O)NC[C@]1(O)CCN(C(=O)Cc2cccs2)C[C@H]1O | -17.9% |
| O=C(NCCN1CCOCC1)c1cnc(-c2ccccc2F)s1 | 0.277% |
| CCCc1c(C2CCOC(C)(C)C2)nc(N)c(C#N)c1-c1cnn(C)c1 (stereo not given) | -3.22% |
| Cc1cc(N2CCC3(CCCN(CCO)C3=O)C2)nc2cc(Cl)ccc12 (stereo not given) | 3.72% |
| Cc1cc(C)n(CC2CCCN2CC(=O)NC2CCOCC2)n1 (stereo not given) | -5.23% |
| O=C1NCC[C@]12CN(Cc1nccs1)C[C@H]2c1ccccc1 | 11% |
| Cc1cccc(CN2C(=O)CC[C@@H]3[C@H]2CCN3Cc2nccn2C)n1 | -81.9% |
| COCC1c2nnn(CC3CC3)c2CCN1C(=O)Cc1cccs1 (stereo not given) | -15.8% |
| Cc1noc(Cl)c1CCC(=O)N1CCCCC1Cn1cccn1 (stereo not given) | -12.6% |
| CC(C)(C)c1nc(CN2CCCC(Cn3cncn3)C2)cs1 (stereo not given) | -4.54% |
| CCNC(c1ccc(Br)cc1)c1cccnc1 (stereo not given) | -0.1% |
| CC1CCN(C(=O)Cn2nc(Br)nc2Br)CC1 | -1.8% |
| N#Cc1ccccc1N1CCCN(C(=O)CCc2cccs2)CC1 | -1.27% |
| O=C(NCCCNc1ccc(C(F)(F)F)cn1)c1ccc(F)cc1Br | 13.1% |
| Cc1ccc(NC(=O)CNC(C)Cc2ccsc2)cc1F (stereo not given) | 9.17% |
| O=C(CCNC(=O)C1CCCC1)NCc1cccnc1-n1cncn1 | -3.39% |

| SMILES | cytotoxicity at 10 µM |
| --- | --- |
| CN(CC(=O)N1CCN(c2ccccc2F)CC1)c1cnccn1 | -0.341% |
| CCN(Cc1nccs1)Cc1cc(Cl)ccc1OC | -1.06% |
| CCCc1cc(C(=O)NC2CCCCNC2=O)[nH]n1 (stereo not given) | 0.828% |
| CCN1CC2(CCN(CCOc3ccc(F)cc3)CC2)CC1=O | 8.12% |
| CS(=O)(=O)N1C[C@@H]2CCN(C(=O)c3cscn3)[C@@H]2C1 | 9.79% |
| CS(=O)(=O)c1ccc(CN2CCCC3(C2)C(=O)Nc2ccccc23)cc1 (stereo not given) | -1.3% |
| CN(CCc1ccccn1)Cc1nccn1Cc1ccccc1 | 10.1% |
| O[C@H]1CN(Cc2cc3ccccc3o2)CC[C@@]12CCCO2 | -21.9% |
| CCS(=O)(=O)N1Cc2ncn(CC3CC3)c2C(COC)C1 (stereo not given) | 8.83% |
| CN(C)[C@@H]1CCN(C(=O)Cc2cccs2)[C@H]1Cc1ccncc1 | -70.1% |
| COc1ccc(N2CCC(NC(=O)c3sccc3C)CC2)cc1 | -2.28% |
| CC(Cn1cncn1)NCc1n[nH]c2c1CCCCC2 (stereo not given) | -4.39% |
| Cc1cccnc1CC(C)Nc1ncc(C)c(N(C)C)n1 (stereo not given) | 12.1% |
| Cc1nc(C2CCCN2C(=O)c2ccc(F)cc2)ncc1C(N)=O (stereo not given) | -7.62% |
| Cc1ccc(C(C)N(C)Cc2nc3c(cnn3C)c(=O)[nH]2)c(C)c1 (stereo not given) | -12.4% |
| CC(C)(C)c1csc(CN2CCN(S(=O)(=O)c3cccnc3)CC2)n1 | 3.21% |
| COc1cccc(S(=O)(=O)N2CCN(C)[C@@H]3CS(=O)(=O)C[C@@H]32)c1 | -9.6% |
| Cc1csc(CNC(=O)NC2CCCc3c2cnn3CCO)n1 (stereo not given) | 13.7% |
| CNc1nnc(CCn2nc(C)c(Br)c2C)s1 | 2.83% |
| COc1cc(C(=O)NS(=O)(=O)c2cccc(C#N)c2)cc(OC)c1C | -5.02% |
| O=C(CCc1ccc(C(F)(F)F)cc1)N1CCCS1(=O)=O | 4.37% |
| CC(=O)c1cc2ncc(C(=O)NC3CCCC3)cc2[nH]1 | -1.98% |
| C[C@@H]1CN(CCC(=O)N(C)Cc2ccccc2)C[C@@]1(O)C1CCC1 | -6.95% |
| CCc1nn(C)c(Cl)c1CN(CCOC)Cc1cnn(C)c1 | -6.5% |
| O=S(=O)(c1ccc(Cl)s1)N1CCCC(c2ncc[nH]2)C1 (stereo not given) | 6.68% |
| O=C(c1cccnc1)N1C[C@@H]2OCCN(CCN3CCCC3)[C@@H]2C1 | -71.2% |
| Cc1noc(CCNC(=O)NCC(=O)NCc2ccccc2)n1 | 5.24% |

| SMILES | cytotoxicity at 10 µM |
| --- | --- |
| Cc1cc(C)c2cc(CNCc3ccccc3)c3nn(C)c(=O)n3c2c1 | -1.47% |
| CC(C)c1cc(C(=O)NCC2CCCN(C(C)C)C2)n(C)n1 (stereo not given) | -1.75% |
| O=C(NC(c1ccc(Cl)cc1)C(F)(F)F)c1nc(=O)[nH][nH]1 (stereo not given) | 11.5% |
| CC(C)NC(=O)N1CCN2C(=O)N(Cc3ccc(F)cc3)C[C@H]2C1 | 0.88% |
| COc1cccc(-c2nc(C)c(C(=O)N[C@H](CO)CC(C)C)s2)c1 | 5.08% |
| Cc1cccc(CN2CCc3ncnc(N4CCN(C)CC4)c3CC2)n1 | -145% |
| CN(Cc1ccco1)C1CCC12CCN(C(=O)N1CCCC1)CC2 (stereo not given) | -1.54% |
| CC1CCN(C(=O)C2(Cc3cc(C4CCOC4)no3)CCNCC2)CC1 (stereo not given) | -3.04% |
| Cc1cc(NC(=O)CN2CCc3c(nc(C(C)C)n3C)C2)on1 | -3.17% |
| CCOc1ccccc1NC(=O)NCC(C)(O)CCSC (stereo not given) | -6.14% |
| Cc1cc(C(N)=O)ccc1NC(=O)c1nc(N2CCCC2)ncc1Cl | -8.94% |
| O=C(NCCc1c[nH]cn1)c1ccc(S(=O)(=O)NC2CCOC2)cc1 (stereo not given) | -1.91% |
| CCOC(=O)c1nc(CC(=O)Nc2ccc3cc[nH]c3c2)no1 | 7.12% |
| Cc1ccc(N2CC3(COCCN(Cc4cccnc4)C3)OCC2=O)s1 (stereo not given) | 2.39% |
| O=C(Cc1ccc2c(c1)CCO2)N1CCN(c2ccncc2)CC1 | -4.8% |
| O=C(CS(=O)(=O)Cc1cc(Cl)c2c(c1)OCO2)N1CCCCCC1 | -2.8% |
| COC(=O)c1ccc(N2CCN(CCS(C)(=O)=O)C(C)C2)cc1 (stereo not given) | -5.57% |
| Cc1nn(C)c(C)c1NC(=O)CCn1ncc2c(C)cccc21 | -10.8% |
| COCCC(=O)N1CCCC2(CCC(=O)N(CCc3c[nH]cn3)C2)C1 (stereo not given) | -3.76% |
| CN1C(=O)[C@H](OC(N)=O)[C@@H](C(=O)Nc2ccccc2)C12CCNCC2 | 2.73% |
| CC(C)C(C(=O)N1CCC(Nc2cccnn2)CC1)n1cncn1 (stereo not given) | -4.35% |
| COc1ccc(CCNC(=O)CN2CCCC2c2noc(C)n2)cc1 (stereo not given) | 0.772% |
| COc1ccccc1OCCNC(=O)CN1CCN(C)CC1C (stereo not given) | -12.1% |
| CN(C)[C@@H]1CN(C(=O)COc2cccc(F)c2)C[C@H]1O | -10.4% |
| CCn1cc(-c2cc(C(F)(F)F)nc(NC3CCCC3)n2)c(C)n1 | 2.33% |
| CCSc1ccccc1C(=O)N(CCOC)Cc1ccoc1 | 13.8% |

From ChEMBL document CHEMBL4513216, “Probing the Open Global Health Chemical Diversity Library for Multistage-Active Starting Points for Next-Generation Antimalarials” (ACS Infect Dis, 2020)
